Where two headings read alike, the source gives them in different places.
Tests used:
[1] = Sedimentation equilibrium analytical ultracentrifugation; assay type: physicochemical; settings: sedimentation equilibrium (and NMR correlation time)
K2Pg [2] = molecular target: T1, K2Pg (Homo sapiens, UniProt P00747, C188G/E240D/L256Y); assay: SPR binding of VEK-30 variants to immobilized K2Pg
T1 sequence (P00747 184-262 C188G/E240D/L256Y): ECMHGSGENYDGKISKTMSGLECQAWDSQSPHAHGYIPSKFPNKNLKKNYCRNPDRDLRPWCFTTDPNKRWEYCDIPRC
Method in brief: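 Recombinant peptide analytes (GB1-fusion, thrombin-cleaved, GS N-terminal remnant) were run at 25 °C. K2Pg at 100 μg/ml in 0.1 M NaOAc pH 4.0 was amine-coupled (NHS/EDC, ethanolamine block). A K2Pg-free reference cell was subtracted. KD = kd/ka.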

K2Pg [3] = molecular target: T1, K2Pg; settings: variant kringle vs K2Pg parent; ref [5]; cited from earlier work
[4] = tested on: other isolated Pg kringle domains; settings: cited from earlier work
[5] = CD α-helix content of VEK-30 peptides in absence of K2Pg; assay type: physicochemical; settings: 222 nm, 30 μM peptide, 100 mM sodium phosphate, pH 7.4, room temperature
Method in brief: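 Recombinant peptides (His6-GB1 fusion expressed in E. coli BL21(DE3), thrombin-cleaved, GS N-terminal remnant; variants by site-directed mutagenesis; integrity checked by MALDI-TOF). Spectra recorded 200–250 nm in a 1 mm quartz cell without K2Pg. Concentration set by A280. Helix fraction derived from mean residue ellipticity at 222 nm as f_α = (−[θ]222 − 2340)/30,300.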

[6] = molecular target: Human K2Pg(C4G/E56D/L72Y), isolated kringle 2 domain of human plasminogen (human); assay: AUC
[7] = molecular target: Human K2Pg(C4G/E56D/L72Y), isolated kringle 2 domain of human plasminogen (human)
[8] = molecular target: Human K2Pg(C4G/E56D/L72Y), isolated kringle 2 domain of human plasminogen (human); assay: SPR

| Substance | Kd [8] [nM] | koff [8] [s⁻¹] | kon [8] [M⁻¹ s⁻¹] | further results |
| --- | --- | --- | --- | --- |
| H-GSVEKLTADAELQRLKNERHEEAELERLKSEY-OH [VEK-30] |  |  |  | association state in solution [1]: monomeric form; koff (K2Pg [2]; pH 7.4, read-out: koff (dissociation rate constant)): 0.0293 s⁻¹; kon (K2Pg [2]; pH 7.4, read-out: kon (association rate constant)): 454000 M⁻¹ s⁻¹; affinity enhancement of K2Pg(C4G/E56D/L72Y) compared with K2Pg parent (K2Pg [3]): approximately 15 fold; specificity of binding to Pg for the kringle 2 domain ([4]; background statement in Introduction, no reference printed in that sentence): highly specific; affinity for the other isolated Pg kringle domains ([4]; ref [5],[33]): no measurable affinity; Apo-helicity (% α-helix in absence of K2Pg) [5]: 34% |
| VEK-30, 30-amino acid residue internal peptide from the streptococcal M-like plasminogen binding protein PAM | 65 | 0.0293 | 454000 | stoichiometry N (VEK-30 per K2Pg) [6]: 1; Kd [7]: 40 nM; stoichiometry N (VEK-30 per K2Pg) [8]: 1 |
| VEK-30[D7A/E9A] (peptide) | 371 | 0.0967 | 261000 |  |
| VEK-30[D7A] (peptide) | 446 | 0.0561 | 126000 |  |
| VEK-30[D7N/E9Q] (peptide) | 1710 | 0.086 | 50400 |  |
| VEK-30[D7N] (peptide) | 1940 | 0.0704 | 36200 |  |
